Measurements taken from ChEMBL document CHEMBL1772994, “Metabolic stability of 6,7-dialkoxy-4-(2-, 3- and 4-[18F]fluoroanilino)quinazolines, potential EGFR imaging probes” (Bioorg Med Chem, 2011).

Tests used:
Hepatocyte = test: Metabolic stability in cryopreserved human hepatocytes after 90 mins by radio-TLC assay; type: ADME, cell-based; conditions: 1.5 h
Method in brief: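 Cryopreserved female human hepatocytes were thawed and resuspended in modified Krebs-Henseleit buffer, and the radiotracer in buffer was added to cell wells. Incubation was at 37 °C, 5% CO2. Aliquots taken at 5–120 min went into MeOH (2 volumes), were vortexed and centrifuged at 10,000 G for 5 min. Supernatant was run on silica TLC (10% EtOH/EtOAc) and read by radio-TLC scan. Viability was checked by Trypan Blue.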

Mus musculus [1] = test: Biodistribution in tumor of EGFR negative-MDA-MB-435 cells-xenografted tumor-bearing nude SCID mouse at 1 to 2 MBq, iv after 1 to 3 hrs postinjection; conditions: in vivo
Mus musculus [2] = test: Biodistribution in tumor of EGFR positive-MDA-MB-468 cells-xenografted tumor-bearing nude SCID mouse at 1 to 2 MBq, iv after 1 to 3 hrs postinjection; conditions: in vivo
Mus musculus [3] = test: Biodistribution in tumor of EGFR positive-MDA-MB-468 cells-xenografted tumor-bearing nude SCID mouse at 1 to 2 MBq, iv after 1 hr postinjection; type: ADME, organism-based, Neoplasm; conditions: in vivo
Method in brief: (§1)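 Nude SCID mice bearing subcutaneous MDA-MB-468 flank xenografts (about 1 million cells), with MDA-MB-435 (about 1 million cells) implanted in the shoulder in some cohorts. Under isoflurane, 1–2 MBq radiotracer in saline was given by tail-vein injection. Mice (n = 4 per time point) were euthanized 1–3 h post injection. Blood, tumor and tissues were weighed and counted, giving decay-corrected %ID/g.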

Bone [4] = test: Biodistribution in tumor-bearing nude SCID mouse bone at 1 to 2 MBq, iv after 1 hr postinjection; type: ADME, organism-based, Bone element; conditions: in vivo; method in brief: as §1
Bone [5] = test: Biodistribution in tumor-bearing nude SCID mouse bone at 1 to 2 MBq, iv after 3 hrs postinjection; type: ADME, organism-based, Bone element; conditions: in vivo; method in brief: as §1
Mus musculus [6] = test: Biodistribution in tumor of EGFR negative-MDA-MB-435 cells-xenografted tumor-bearing nude SCID mouse at 1 to 2 MBq, iv after 1 hr postinjection; type: ADME, organism-based, Neoplasm; conditions: in vivo; method in brief: as §1
Mus musculus [7] = test: Biodistribution in tumor of 1 mg/kg PD153035 pretreated EGFR positive-MDA-MB-468 cells-xenografted tumor-bearing nude SCID mouse 1 to 2 MBq, iv after 1 hr relative to control; type: ADME, organism-based, Neoplasm; set-up: dose 1 mg/kg, route intravenous; conditions: in vivo
Method in brief: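 A blocking arm received PD153035 1 mg/kg iv one hour before tail-vein injection of 1–2 MBq radiotracer in saline under isoflurane, compared with a control group. Nude SCID mice bore MDA-MB-468 flank xenografts (n = 4 per time point). Tumor was excised, weighed and counted, giving decay-corrected %ID/g.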

Bone [8] = test: Biodistribution in tumor-bearing nude SCID mouse bone at 1 to 2 MBq, iv after 2 hrs postinjection; type: ADME, organism-based, Bone element; conditions: in vivo; method in brief: as §1

SMILES	Stability (Hepatocyte)	Drug uptake (Mus musculus [1]) [%]	Drug uptake (Mus musculus [2]) [%]	Drug uptake (Mus musculus [3]) [%]	Drug uptake (Bone [4]) [%]	Drug uptake (Bone [5]) [%]	Drug uptake (Mus musculus [6]) [%]	Drug uptake (Mus musculus [7])	Drug uptake (Bone [8]) [%]
CCOc1cc2ncnc(Nc3ccccc3[18F])c2cc1OCC	Stable	< 0.6	< 0.6	< 0.6	2	2	< 0.6	–	–
CCOc1cc2ncnc(Nc3ccc([18F])cc3)c2cc1OCC	Unstable	< 0.6	< 0.6	< 0.6	5	–	< 0.6	–	5

Continued, values first:

Stability (Hepatocyte)	Drug uptake (Mus musculus [1]) [%]	Drug uptake (Mus musculus [2]) [%]	Drug uptake (Mus musculus [3]) [%]	Drug uptake (Bone [4]) [%]	Drug uptake (Bone [5]) [%]	Drug uptake (Mus musculus [6]) [%]	Drug uptake (Mus musculus [7])	Drug uptake (Bone [8]) [%]	SMILES
Stable	–	–	–	–	–	–	–	–	CCOc1cc2ncnc(Nc3cccc([18F])c3)c2cc1OCC
Stable	< 0.6	< 0.6	< 0.6	2	2	< 0.6	Active	–	COc1cc2ncnc(Nc3ccccc3[18F])c2cc1OC
Stable	–	–	–	–	–	–	–	–	COc1cc2ncnc(Nc3cccc([18F])c3)c2cc1OC
Unstable	< 0.6	< 0.6	< 0.6	5	–	< 0.6	–	5	COc1cc2ncnc(Nc3ccc([18F])cc3)c2cc1OC
